The nature of series [1]: Antiradical activity against PMA-stimulated BALB/c mouse bone marrow leucocytes assessed as inhibition of ROS production measured for 60 mins by chemiluminescence based analysis. It is filed as functional, cell-based. The settings on record: Leucocyte, 1 h. In outline: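 BALB/c mouse bone marrow leukocytes were suspended at 10^6 cells/ml in HBSS with Ca2+/Mg2+ and 40 μM L-012. Compounds were added in HBSS+ (final DMSO 1%), tested up to a highest concentration of 50 μM. Cells were stimulated with 200 nM PMA, and chemiluminescence was read every 2 min for 60 min at 37 °C. Values are mean ± SD, n=3.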

In series [2] the target is T1, Neutrophil elastase (Homo sapiens) (UniProt P08246).
T1 sequence (whole entry): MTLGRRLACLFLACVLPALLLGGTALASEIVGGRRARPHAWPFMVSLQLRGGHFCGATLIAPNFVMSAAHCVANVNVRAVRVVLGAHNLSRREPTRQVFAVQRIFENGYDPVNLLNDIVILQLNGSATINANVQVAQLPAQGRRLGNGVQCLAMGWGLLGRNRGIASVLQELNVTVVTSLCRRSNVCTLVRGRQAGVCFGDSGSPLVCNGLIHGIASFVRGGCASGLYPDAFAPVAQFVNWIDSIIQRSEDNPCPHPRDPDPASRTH
In words: Inhibition of human neutrophil elastase using N-methylsuccinyl-Ala-Ala-Pro-Val-7-amino-4-methylcoumarin as substrate at 50 uM measured every 30 secs for 10 mins by fluorescence based analysis.

For a further series, the system named is Leucocyte. In words: Antiradical activity against PMA-stimulated BALB/c mouse bone marrow leucocytes assessed as inhibition of ROS production at 50 uM measured for 60 mins by chemiluminescence based analysis. It is filed as functional, cell-based. In outline: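 BALB/c mouse bone marrow leukocytes were suspended at 10^6 cells/ml in HBSS with Ca2+/Mg2+ and 40 μM L-012. Compounds were added in HBSS+ (final DMSO 1%), tested up to a highest concentration of 50 μM. Cells were stimulated with 200 nM PMA, and chemiluminescence was read every 2 min for 60 min at 37 °C. IC50 came from % inhibition of the 60-min integrated signal versus log concentration (5–7 concentrations, nonlinear regression). Values are mean ± SD, n=3.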

Series [3] can be described thus: Cytotoxicity against CD-1 mouse bone marrow leucocytes assessed as reduction in cell viability at 25 uM incubated for 90 mins by CellTiter-Glo Luminescent assay. It is filed as toxicity, cell-based. Conditions: leucocyte. In outline: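 CD-1 mouse bone marrow leukocytes at 10^4 cells/well were exposed to compounds up to 25 μM (highest tested; final DMSO 1%) for 90 min at 37 °C, 5% CO2. Viability was read by CellTiter-Glo luminescence. IC50 values are mean ± SD of three independent experiments.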

The source made the active and inactive calls. The rule behind the calls is not given here.

Consider `O=C(C1CC1)n1[se]c2ccccc2c1=O`, for which, in series [1], the IC50 was 50 nM. As to `Cc1cccc(NC(=O)c2ccc(-n3[se]c4ccccc4c3=O)cc2)c1`, the inhibition result (in series [2]; with Leucocyte) was “inactive” throughout. Besides, in series [3], the Activity result is “Non-Toxic”. With `O=c1c2ccccc2[se]n1-c1ccccc1`, the inhibition result in series [2] was “inactive”. `CC(C)(C)C(=O)Oc1ccc(S(=O)(=O)n2[se]c3ccccc3c2=O)cc1`: the Activity result in series [3] was “Non-Toxic”. `Cc1cccc(C(=O)n2[se]c3ccccc3c2=O)c1`: the Activity result in series [3] is recorded as “Non-Toxic”. With `O=C(NC1CC1)c1ccc(-n2[se]c3ccccc3c2=O)cc1`, the inhibition entry in series [2] was “inactive”. As to `CCCCCC(=O)n1[se]c2ccccc2c1=O`, the inhibition result in the series with Leucocyte was “inactive”. Also, the Activity result in series [3] is recorded as “Non-Toxic”. As for `CCOC(=O)c1ccc(-n2[se]c3ccccc3c2=O)cc1`, the inhibition result in series [2] is “inactive”. Besides, in series [3], the Activity entry is given as “Non-Toxic”. Turning to `O=C(c1ccsc1)n1[se]c2ccccc2c1=O`, the inhibition entry in series [2] is “inactive”. The Activity result in series [3] is given as “Non-Toxic”. Regarding `O=C(NC1CC1)n1[se]c2ccccc2c1=O`, in series [2], the inhibition result is “inactive”. Regarding `CC(C)(C)C(=O)Oc1ccc(S(=O)(=O)Nc2ccccc2C(=O)NCC(=O)O)cc1`, the Activity result in series [3] is “Non-Toxic”. As for `CCOC(=O)n1[se]c2ccccc2c1=O`, in series [2], the inhibition entry is “inactive”. Take `CCOC(=O)CC(=O)n1[se]c2ccccc2c1=O`: the inhibition entry in series [2] is “inactive”.

Values taken from ChEMBL document CHEMBL5385968 (RSC Med Chem, 2024).
